What was measured:
Hepatitis B virus [1] = assay: Antiviral activity against HBV infected in human HepG2(2.2.15) cells assessed as inhibition of HBsAg production after 9 days by ELISA; format: functional, organism-based; conditions: HepG2 2.2.15, 216 h
Procedure, shortened: (§1)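 HepG2 2.2.15 cells (HBV-producing) given a range of compound concentrations for nine days; culture supernatants collected and HBsAg or HBeAg levels measured by ELISA. IC50 taken as the concentration giving 50% inhibition of antigen level.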

Hepatitis B virus [2] = assay: Antiviral activity against HBV infected in human HepG2(2.2.15) cells assessed as inhibition of HBeAg production after 9 days by ELISA; format: functional, organism-based; conditions: HepG2 2.2.15, 216 h; procedure, shortened: as §1
Hepatitis B virus [3] = assay: Antiviral activity against HBV infected in human HepG2(2.2.15) cells assessed as inhibition of viral replication after 9 days by fluorescence PCR method; format: functional, organism-based; conditions: HepG2 2.2.15, 216 h
Procedure, shortened: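 HepG2 2.2.15 cells given a range of compound concentrations for nine days; HBV DNA quantified by fluorescence PCR. IC50 taken as the concentration giving 50% inhibition of HBV DNA replication.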

[4] = Selectivity index, ratio of CC50 for human HepG2(2.2.15) cells to IC50 for HBV infected in human HepG2(2.2.15) cells assessed as inhibition of HBsAg production; format: functional
Procedure, shortened: (§2)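 Selectivity index calculated as CC50 in HepG2 2.2.15 cells (MTT, 9-day exposure) divided by IC50 for HBeAg or HBsAg reduction (ELISA of 9-day supernatants).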

A549 = assay: Growth inhibition of human A549 cells after 48 hrs by MTT assay; format: functional, cell-based; conditions: A549, 48 h
Procedure, shortened: (§3)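 Cells seeded at 8000/well, treated 24 h later in duplicate with a range of concentrations (DMSO stock 10 g/L diluted in fresh medium), 48 h at 37 °C, 5% CO2. MTT (5 mg/ml in PBS) added for 4 h, formazan dissolved in DMSO, absorbance read at 570 nm. IC50 is the concentration giving 50% survival.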

[5] = Cytotoxicity against human HepG2(2.2.15) cells compound treated for 48 hrs followed by incubation for 9 days by MTT assay; format: cell-based
Procedure, shortened: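 HepG2 2.2.15 cells kept 48 h in plates before adding compounds (DMSO stocks serially diluted in medium), then incubated at 37 °C for 9 days. Media-only wells as blank. MTT (5 g/L) added 4 h before lysis in 10% SDS/50% DMF, pH 7.2; OD at 570 nm gives percent cell death; CC50 derived.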

Huh-7 = assay: Growth inhibition of human HuH7 cells after 48 hrs by MTT assay; format: functional, cell-based; conditions: Huh-7, 48 h; procedure, shortened: as §3
HeLa = assay: Growth inhibition of human HeLa cells after 48 hrs by MTT assay; format: functional, cell-based; procedure, shortened: as §3
[6] = Growth inhibition of human L02 cells after 48 hrs by MTT assay; format: functional, cell-based; conditions: L02, 48 h; procedure, shortened: as §3
[7] = Growth inhibition of human QGY7701 cells after 48 hrs by MTT assay; format: functional; conditions: QGY7701, 48 h; procedure, shortened: as §3
[8] = Selectivity index, ratio of CC50 for human HepG2(2.2.15) cells to IC50 for HBV infected in human HepG2(2.2.15) cells assessed as inhibition of HBeAg production; format: functional; procedure, shortened: as §2
[9] = Selectivity index, ratio of CC50 for human HepG2(2.2.15) cells to IC50 for HBV infected in human HepG2(2.2.15) cells assessed as inhibition of viral replication; format: functional
Procedure, shortened: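 Selectivity index calculated as CC50 in HepG2 2.2.15 cells (MTT, 9-day exposure) divided by IC50 for HBV DNA reduction measured by fluorescence PCR after 9 days.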

SMILES	IC50 (Hepatitis B virus [1]) [µM]	IC50 (Hepatitis B virus [2]) [µM]	IC50 (Hepatitis B virus [3]) [µM]	Ratio CC50/IC50 [4]	IC50 (A549) [µM]	CC50 at 48 h [5] [µM]	IC50 (Huh-7) [µM]	IC50 (HeLa) [µM]	IC50 [6] [µM]	IC50 [7] [µM]	Ratio CC50/IC50 [8]	Ratio CC50/IC50 [9]
COc1ccc2c(=O)c(/C=C/C(=O)NCCc3ccccc3F)coc2c1	47.9	> 100	> 100	9.55	10.3	457	> 100	12.2	> 200	81.7	–	–
COc1ccc2c(=O)c(/C=C/C(=O)NCCc3cccc(F)c3)coc2c1	> 100	> 100	> 100	–	9.77	1030	8.96	15.3	> 200	23.4	–	–
COc1ccc2c(=O)c(/C=C/C(=O)NCCc3ccc(F)cc3)coc2c1	14.7	14.7	> 100	53.64	18.9	786	29.2	> 100	> 200	24.8	53.45	–
Cc1ccccc1NC(=O)/C=C/c1coc2cc(O)ccc2c1=O	> 100	> 100	> 100	–	> 100	374	11.1	8.67	> 200	9.32	–	–
COc1ccc(NC(=O)/C=C/c2coc3cc(O)ccc3c2=O)cc1	> 100	> 100	7.01	–	12.8	976	> 100	> 100	> 200	> 100	–	139.21
O=C(/C=C/c1coc2cc(O)ccc2c1=O)NCc1ccccc1	> 100	> 100	> 100	–	> 100	436	4.69	> 100	> 200	63	–	–
O=C(/C=C/c1coc2cc(O)ccc2c1=O)NCc1ccc(F)cc1	> 100	> 100	33.5	–	> 100	357	> 100	> 100	> 200	> 100	–	10.68
O=C(/C=C/c1coc2cc(O)ccc2c1=O)NCc1ccc(F)cc1F	14.5	12.3	23.3	32.34	6.61	470	> 100	> 100	> 200	> 100	38.05	20.16
O=C(/C=C/c1coc2cc(O)ccc2c1=O)NCCc1ccc(F)cc1	14.6	15.4	> 100	7.03	6.84	102	> 100	> 100	> 200	> 100	6.64	–
COc1ccc2c(=O)c(/C=C/C(=O)Nc3ccccc3OC)coc2c1	> 100	> 100	> 100	–	> 100	1050	32.3	> 100	> 200	17.6	–	–
COc1cccc(NC(=O)/C=C/c2coc3cc(OC)ccc3c2=O)c1	> 100	> 100	> 100	–	12.8	1130	11.1	19.2	> 200	39.1	–	–
COc1ccc(NC(=O)/C=C/c2coc3cc(OC)ccc3c2=O)cc1	> 100	> 100	14.2	–	23	718	> 100	13	> 200	> 100	–	50.38
CCOc1ccc(NC(=O)/C=C/c2coc3cc(OC)ccc3c2=O)cc1	> 100	> 100	> 100	–	> 100	460	3.23	> 100	> 200	> 100	–	–
COc1ccc2c(=O)c(/C=C/C(=O)Nc3ccc(F)cc3)coc2c1	> 100	> 100	> 100	–	26.8	743	33.9	9.68	> 200	> 100	–	–
COc1ccc2c(=O)c(/C=C/C(=O)Nc3ccccc3Cl)coc2c1	> 100	> 100	> 100	–	29.9	1010	58.4	22.4	> 200	23	–	–
COc1ccc2c(=O)c(/C=C/C(=O)NCc3ccccc3)coc2c1	> 100	> 100	56.8	–	11.8	376	13.6	33.4	> 200	> 100	–	6.62
COc1ccc2c(=O)c(/C=C/C(=O)NCc3ccc(C)cc3)coc2c1	82.6	> 100	53.5	3.11	> 100	257	14.3	> 100	> 200	10.2	–	4.81
COc1ccc2c(=O)c(/C=C/C(=O)NCc3ccccc3F)coc2c1	52.1	> 100	68.6	2.8	> 100	146	8.45	> 100	> 200	34	–	2.13
COc1ccc2c(=O)c(/C=C/C(=O)NCc3cccc(F)c3)coc2c1	83.8	> 100	75.4	5.67	26.9	475	10.1	17.6	> 200	28.6	–	6.3
COc1ccc2c(=O)c(/C=C/C(=O)NCc3ccc(F)cc3)coc2c1	58.8	> 100	11.2	2.26	> 100	133	20.9	> 100	> 200	7.96	–	11.84
COc1ccc2c(=O)c(/C=C/C(=O)Nc3ccccc3)coc2c1	16	16.9	> 100	32.7	51	523	9.05	> 100	> 200	14	30.85	–
COc1ccc2c(=O)c(/C=C/C(=O)Nc3ccccc3C)coc2c1	14.9	15.8	> 100	4	23.4	59.7	26.9	7.27	> 200	22.4	3.77	–
COc1ccc2c(=O)c(/C=C/C(=O)Nc3cccc(C)c3)coc2c1	> 100	> 100	34.9	–	> 100	554	15.5	> 100	> 200	> 100	–	15.85
COc1ccc2c(=O)c(/C=C/C(=O)Nc3ccc(C)cc3)coc2c1	> 100	> 100	28.2	–	17.5	979	> 100	24.1	> 200	39.3	–	34.69
COc1ccc2c(=O)c(/C=C/C(=O)Nc3cc(C)ccc3C)coc2c1	> 100	> 100	> 100	–	15.5	1100	11.1	58.4	> 200	> 100	–	–
O=c1[nH]cc(F)c(=O)[nH]1 [FLUOROURACIL]	–	–	–	–	–	–	15.8	–	–	–	–	–
